Molecules are shown by their SMILES.

The values below come from ChEMBL document CHEMBL3621094, “Effect of alkyl group on transnitrosation of N-nitrosothiazolidine thiocarboxamides” (Bioorg Med Chem, 2015).

What all share (type): physicochemical
Data set [1] can be described thus: Transnitrosation activity assessed as pseudo first order rate constant at 0.45 mM in presence of 5 mM GSH at pH 1.5 at 37 degC under dark condition. To be noted: pH 1.5, 450 µM. Summed up: (§1)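 Pseudo-first-order kobs for GSNO formation was measured at 0.45 mM N-nitrosamine, 5.0 mM GSH with DTPA, and 37 °C, with pH set by HCl (pH-rate profile 1.4–3.3). kobs was the least-squares slope of the initial linear part of ln{[GSNO∞]/([GSNO∞]−[GSNO])} versus time, taking GSNO∞ as the initial nitroso compound level (0.45 mM). There were three separate trials.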

A short description of data set [2]: Transnitrosation activity assessed as S-nitrosoglutathione level at 0.45 mM in presence of 5 mM GSH at pH 1.5 at 37 degC under dark condition. Conditions: pH 1.5, 450 µM. A digest of the protocol:
(§2)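 Nitrosamine (4.5 mM acetonitrile stock, 0.45 mM final) added to GSH (5.0 mM) with DTPA. The mixture was acidified to pH 1.5 with 0.1 M HCl and held at 37 °C in the dark. GSNO formation was followed against time, and data were taken after 24 h.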

Data set [3] in a line: Transnitrosation activity assessed as compound consumption level at 0.45 mM in presence of 5 mM GSH at pH 1.5 at 37 degC under dark condition after 24 hrs. Conditions: pH 1.5, 24 h, 450 µM. A digest of the protocol: as §2
A short description of data set [4]: Transnitrosation activity assessed as S-nitrosoglutathione yield at 0.45 mM in presence of 5 mM GSH at pH 1.5 at 37 degC under dark condition after 24 hrs. To be noted: pH 1.5, 24 h, 450 µM. A digest of the protocol:
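Reaction run at 0.45 mM N-nitrosamine and 5.0 mM GSH, with DTPA, at pH 1.5 (HCl) and 37 °C in the dark. After 24 h, yield was calculated as GSNO formed divided by N-nitrosamine consumed.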

The nature of data set [5]: Transnitrosation activity assessed as pseudo first order rate constant at 0.45 mM in presence of 5 mM GSH at pH 1.4 at 37 degC under dark condition. Conditions: pH 1.4, 450 µM. Summed up: as §1
Data set [6] in a line: Transnitrosation activity assessed as pseudo first order rate constant at 0.45 mM in presence of 5 mM GSH at pH 1.7 at 37 degC under dark condition. To be noted: pH 1.7, 450 µM. Summed up: as §1
Data set [7] in a line: Transnitrosation activity assessed as pseudo first order rate constant at 0.45 mM in presence of 5 mM GSH at pH 2 at 37 degC under dark condition. To be noted: pH 2, 450 µM. A digest of the protocol:
as §1

Data set [8] can be described thus: Transnitrosation activity assessed as pseudo first order rate constant at 0.45 mM in presence of 5 mM GSH at pH 2.2 at 37 degC under dark condition. Conditions: pH 2.2, 450 µM. A digest of the protocol:
as §1

Data set [9] in a line: Transnitrosation activity assessed as pseudo first order rate constant at 0.45 mM in presence of 5 mM GSH at pH 2.8 at 37 degC under dark condition. Conditions: pH 2.8, 450 µM. Summed up: as §1
A short description of data set [10]: Transnitrosation activity assessed as pseudo first order rate constant at 0.45 mM in presence of 5 mM GSH at pH 3.4 at 37 degC under dark condition. To be noted: pH 3.4, 450 µM.

Consider `NC(=S)C1CSCN1N=O` (stereo not drawn), for which the K in [1] amounted to 1301 ×10⁻⁷ /s. Also, the Activity in data set [2] was 0.43 mM; in [3], 0.45 mM; in data set [4], 95%. Further, the “log K” value is -3.73 in [5]; -4.24 in data set [6]; -5.24 in [7]; -4.73 in [8]; -6.16 in data set [9]; -6.37 in [10].
On to `CNC(=S)C1CSCN1N=O` (stereo not drawn), for which the K in [1] turned out to be 464 ×10⁻⁷ /s. Further, the values for the Activity in data set [2], in data set [3] and in data set [4] were 0.38 mM, 0.45 mM and 85%, respectively.
Take `CN(C)C(=S)C1CSCN1N=O` (stereo not drawn): in data set [1], the K is reported as 405 ×10⁻⁷ /s. Also, the results for the Activity in data set [2], in [3] and in data set [4] were 0.38 mM, 0.45 mM and 84%, respectively.
